The target of series [1] is T1, Lysine-specific demethylase 4C (Homo sapiens, UniProt Q9H3R0).
T1 sequence (Q9H3R0 whole entry): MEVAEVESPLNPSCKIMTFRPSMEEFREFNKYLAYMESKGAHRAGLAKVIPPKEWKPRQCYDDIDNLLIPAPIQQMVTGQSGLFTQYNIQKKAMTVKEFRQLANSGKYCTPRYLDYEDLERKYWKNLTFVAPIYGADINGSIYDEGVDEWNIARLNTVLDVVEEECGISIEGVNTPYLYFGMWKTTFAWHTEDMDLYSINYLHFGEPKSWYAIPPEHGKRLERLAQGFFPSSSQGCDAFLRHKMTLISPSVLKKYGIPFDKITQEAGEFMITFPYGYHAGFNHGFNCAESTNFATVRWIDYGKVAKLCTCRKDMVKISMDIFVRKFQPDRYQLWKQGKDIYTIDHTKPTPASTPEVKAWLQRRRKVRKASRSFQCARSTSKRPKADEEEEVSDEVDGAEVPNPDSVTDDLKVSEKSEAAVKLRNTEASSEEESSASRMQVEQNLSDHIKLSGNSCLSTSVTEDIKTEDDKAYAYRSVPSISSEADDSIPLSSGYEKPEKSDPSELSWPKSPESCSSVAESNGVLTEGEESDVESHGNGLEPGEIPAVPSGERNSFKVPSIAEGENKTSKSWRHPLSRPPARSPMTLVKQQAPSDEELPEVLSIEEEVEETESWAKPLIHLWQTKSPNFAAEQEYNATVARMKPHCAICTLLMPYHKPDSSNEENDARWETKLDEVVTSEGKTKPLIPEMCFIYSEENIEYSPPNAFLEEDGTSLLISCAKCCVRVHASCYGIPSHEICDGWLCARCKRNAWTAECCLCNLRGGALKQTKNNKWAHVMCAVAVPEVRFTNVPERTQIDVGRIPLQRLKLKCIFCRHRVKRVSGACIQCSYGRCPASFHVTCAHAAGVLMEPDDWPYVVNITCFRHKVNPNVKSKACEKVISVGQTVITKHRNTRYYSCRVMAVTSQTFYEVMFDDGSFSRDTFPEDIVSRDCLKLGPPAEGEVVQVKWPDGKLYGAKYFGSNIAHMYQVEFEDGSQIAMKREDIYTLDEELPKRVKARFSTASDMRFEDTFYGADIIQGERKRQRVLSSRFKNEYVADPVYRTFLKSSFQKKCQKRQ
Briefly: Inhibition of N-terminal his-tagged human KDM4C expressed in Escherichia coli BL21(DE3) using trimethylated peptide substrate by RFMS assay.

A short description of series [2]: physchem. As to conditions: buffer, pH 7.4.
Series [3] concerns the target T1, Lysine-specific demethylase 4C. Briefly: Inhibition of N-terminal his-tagged full-length human KDM4C transfected in U2OS cells assessed as inhibition of H3K9Me3 demethylation for 24 hrs. Type of series: cell-based.
Series [4] addresses T2, Lysine-specific demethylase 4A (Homo sapiens, UniProt O75164).
T2 sequence (O75164 whole entry): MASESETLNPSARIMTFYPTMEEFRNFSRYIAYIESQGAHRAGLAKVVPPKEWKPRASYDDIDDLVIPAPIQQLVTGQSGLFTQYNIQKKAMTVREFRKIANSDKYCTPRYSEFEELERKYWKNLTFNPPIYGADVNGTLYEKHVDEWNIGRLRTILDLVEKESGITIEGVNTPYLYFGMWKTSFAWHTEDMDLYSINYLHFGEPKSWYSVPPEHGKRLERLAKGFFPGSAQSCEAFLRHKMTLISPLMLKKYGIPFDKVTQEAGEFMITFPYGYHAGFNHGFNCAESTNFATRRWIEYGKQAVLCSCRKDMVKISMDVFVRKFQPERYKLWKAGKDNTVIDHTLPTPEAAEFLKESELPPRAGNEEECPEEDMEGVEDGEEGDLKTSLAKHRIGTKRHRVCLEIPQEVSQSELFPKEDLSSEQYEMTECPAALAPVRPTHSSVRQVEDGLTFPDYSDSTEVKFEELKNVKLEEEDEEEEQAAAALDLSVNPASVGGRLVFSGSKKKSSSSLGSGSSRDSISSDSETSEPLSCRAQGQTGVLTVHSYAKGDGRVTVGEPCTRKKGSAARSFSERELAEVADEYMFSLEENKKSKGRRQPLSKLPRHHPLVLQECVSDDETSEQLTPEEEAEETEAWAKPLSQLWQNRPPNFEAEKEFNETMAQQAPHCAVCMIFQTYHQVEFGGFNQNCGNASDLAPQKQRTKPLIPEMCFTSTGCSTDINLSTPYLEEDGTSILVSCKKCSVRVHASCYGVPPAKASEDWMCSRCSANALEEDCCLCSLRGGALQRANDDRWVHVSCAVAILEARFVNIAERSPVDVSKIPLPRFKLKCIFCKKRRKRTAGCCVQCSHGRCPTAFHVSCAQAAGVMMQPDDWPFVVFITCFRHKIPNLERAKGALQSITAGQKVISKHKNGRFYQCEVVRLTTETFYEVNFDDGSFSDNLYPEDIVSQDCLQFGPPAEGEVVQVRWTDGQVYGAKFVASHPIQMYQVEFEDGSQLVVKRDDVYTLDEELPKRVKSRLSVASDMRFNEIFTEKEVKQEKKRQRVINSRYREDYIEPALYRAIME
Briefly: Inhibition of KDM4A (unknown origin) by RFMS assay.

In series [5] the target is T3, Lysine-specific demethylase 4E (Homo sapiens, UniProt B2RXH2).
T3 sequence (B2RXH2 whole entry): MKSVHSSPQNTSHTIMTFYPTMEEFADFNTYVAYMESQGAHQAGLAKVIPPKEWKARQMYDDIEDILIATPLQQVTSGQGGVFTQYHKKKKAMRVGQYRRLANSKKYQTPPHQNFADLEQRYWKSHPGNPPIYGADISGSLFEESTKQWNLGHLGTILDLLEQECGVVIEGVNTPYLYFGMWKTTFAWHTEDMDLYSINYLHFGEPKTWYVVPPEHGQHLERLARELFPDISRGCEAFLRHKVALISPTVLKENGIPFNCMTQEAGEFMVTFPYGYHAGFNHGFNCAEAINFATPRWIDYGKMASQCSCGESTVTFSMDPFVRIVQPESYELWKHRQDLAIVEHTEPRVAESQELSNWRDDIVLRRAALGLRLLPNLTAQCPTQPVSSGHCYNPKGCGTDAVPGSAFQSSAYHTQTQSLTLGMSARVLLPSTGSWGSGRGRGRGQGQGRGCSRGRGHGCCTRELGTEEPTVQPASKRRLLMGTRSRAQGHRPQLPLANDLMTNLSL
Briefly: Inhibition of KDM4E (unknown origin) by RFMS assay.

The target in series [6] is T4, Lysine-specific demethylase 5C (Homo sapiens, UniProt P41229). Briefly: Inhibition of human KDM5C transfected in U2OS cells assessed as inhibition of […] demethylation for 24 hrs. Format: cell-based. As to conditions: read-out: pIC50 (converted). An outline of the steps: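 High-content cell imaging assay in U2OS cells overexpressing KDM5C, the same cell type as the KDM4C cellular mechanistic assay. Cellular potency reported as pIC50.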

Series [7] deals with T4, Lysine-specific demethylase 5C. In words: Inhibition of KDM5C catalytic domain (1 -764 aa) (unknown origin) expressed in Sf9 cells using H3K4Me3 peptide as substrate by RFMS assay.
For series [8], the target named is Lysine-specific demethylase 6B (Homo sapiens, UniProt O15054). Briefly: Inhibition of KDM6B (unknown origin) by RFMS assay.
Series [9] addresses Prolyl hydroxylase EGLN3 (Homo sapiens, UniProt Q9H6Z9). In words: Inhibition of full-length EGLN3 (unknown origin) expressed in Escherichia coli BL21(DE3) cells by HTRF assay. In general terms: In TR-FRET formats the signal depends on donor and acceptor labels being close together.
Series [10] addresses T5, Lysine-specific demethylase 4D (Homo sapiens, UniProt Q6B0I6).
T5 sequence (Q6B0I6 whole entry): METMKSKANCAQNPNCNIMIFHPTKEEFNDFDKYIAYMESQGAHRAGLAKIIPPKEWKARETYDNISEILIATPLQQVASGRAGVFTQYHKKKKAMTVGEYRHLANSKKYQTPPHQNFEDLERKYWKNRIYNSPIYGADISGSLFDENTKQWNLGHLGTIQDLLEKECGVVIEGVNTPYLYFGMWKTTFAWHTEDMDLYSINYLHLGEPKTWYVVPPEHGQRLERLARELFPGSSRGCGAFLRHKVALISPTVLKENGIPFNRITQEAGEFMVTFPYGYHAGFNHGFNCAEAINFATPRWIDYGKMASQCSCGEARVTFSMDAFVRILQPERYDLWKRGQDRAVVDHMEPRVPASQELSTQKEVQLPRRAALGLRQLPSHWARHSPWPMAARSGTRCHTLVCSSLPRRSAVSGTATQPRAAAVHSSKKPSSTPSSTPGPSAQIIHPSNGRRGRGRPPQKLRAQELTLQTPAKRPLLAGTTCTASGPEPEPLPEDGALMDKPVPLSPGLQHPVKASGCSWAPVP
Briefly: Inhibition of KDM4D (unknown origin) by RFMS assay.

Series [11] addresses T1, Lysine-specific demethylase 4C. In words: Inhibition of N-terminal HALO-tagged full-length human KDM4C transfected in U2OS cells assessed as inhibition of H3K9Me3 demethylation for 24 hrs.

SMILES strings stand for the structures.

Data on 28 compounds can be found in ChEMBL document CHEMBL3769320, “Cell Penetrant Inhibitors of the KDM4 and KDM5 Families of Histone Lysine Demethylases. 2. Pyrido[3,4-d]pyrimidin-4(3H)-one Derivatives” (J Med Chem, 2016).

T4 sequence (P41229 whole entry): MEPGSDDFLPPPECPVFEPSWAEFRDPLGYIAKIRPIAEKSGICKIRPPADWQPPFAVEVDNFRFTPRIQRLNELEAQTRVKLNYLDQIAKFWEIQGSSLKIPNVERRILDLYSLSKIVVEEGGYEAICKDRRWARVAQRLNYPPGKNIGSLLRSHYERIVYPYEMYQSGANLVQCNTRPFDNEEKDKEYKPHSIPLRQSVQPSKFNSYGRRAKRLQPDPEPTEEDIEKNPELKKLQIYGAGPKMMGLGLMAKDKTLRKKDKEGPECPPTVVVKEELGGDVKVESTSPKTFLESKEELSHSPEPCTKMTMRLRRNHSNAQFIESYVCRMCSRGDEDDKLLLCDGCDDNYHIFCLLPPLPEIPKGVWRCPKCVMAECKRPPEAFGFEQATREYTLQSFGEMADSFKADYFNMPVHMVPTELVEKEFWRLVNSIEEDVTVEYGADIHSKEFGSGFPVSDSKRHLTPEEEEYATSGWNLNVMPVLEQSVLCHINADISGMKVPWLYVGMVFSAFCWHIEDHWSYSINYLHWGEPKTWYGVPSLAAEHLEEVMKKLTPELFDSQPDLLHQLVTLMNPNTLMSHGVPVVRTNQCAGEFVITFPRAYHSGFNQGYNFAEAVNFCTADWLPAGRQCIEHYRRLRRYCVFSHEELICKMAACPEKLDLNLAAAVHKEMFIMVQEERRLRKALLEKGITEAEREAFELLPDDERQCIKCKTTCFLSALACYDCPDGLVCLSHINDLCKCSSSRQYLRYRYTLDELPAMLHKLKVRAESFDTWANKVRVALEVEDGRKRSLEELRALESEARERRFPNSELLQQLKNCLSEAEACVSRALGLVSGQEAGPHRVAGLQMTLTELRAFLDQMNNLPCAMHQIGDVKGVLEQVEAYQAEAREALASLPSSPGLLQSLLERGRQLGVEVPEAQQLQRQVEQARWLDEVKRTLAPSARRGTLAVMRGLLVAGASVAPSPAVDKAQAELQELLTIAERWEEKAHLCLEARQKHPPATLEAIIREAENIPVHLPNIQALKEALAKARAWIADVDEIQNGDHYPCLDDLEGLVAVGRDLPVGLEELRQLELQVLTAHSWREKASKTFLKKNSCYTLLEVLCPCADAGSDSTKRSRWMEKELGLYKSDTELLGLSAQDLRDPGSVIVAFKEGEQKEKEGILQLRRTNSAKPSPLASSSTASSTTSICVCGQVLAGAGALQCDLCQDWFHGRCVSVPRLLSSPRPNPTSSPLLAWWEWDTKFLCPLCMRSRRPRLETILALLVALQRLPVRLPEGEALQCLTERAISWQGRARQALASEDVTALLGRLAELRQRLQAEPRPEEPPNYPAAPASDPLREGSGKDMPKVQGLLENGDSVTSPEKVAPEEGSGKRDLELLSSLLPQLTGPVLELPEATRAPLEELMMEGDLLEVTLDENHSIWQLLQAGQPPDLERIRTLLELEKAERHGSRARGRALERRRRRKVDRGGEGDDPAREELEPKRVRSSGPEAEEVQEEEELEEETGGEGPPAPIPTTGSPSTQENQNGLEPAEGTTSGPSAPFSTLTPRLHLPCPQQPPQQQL
Sequence of Lysine-specific demethylase 6B (O15054 whole entry): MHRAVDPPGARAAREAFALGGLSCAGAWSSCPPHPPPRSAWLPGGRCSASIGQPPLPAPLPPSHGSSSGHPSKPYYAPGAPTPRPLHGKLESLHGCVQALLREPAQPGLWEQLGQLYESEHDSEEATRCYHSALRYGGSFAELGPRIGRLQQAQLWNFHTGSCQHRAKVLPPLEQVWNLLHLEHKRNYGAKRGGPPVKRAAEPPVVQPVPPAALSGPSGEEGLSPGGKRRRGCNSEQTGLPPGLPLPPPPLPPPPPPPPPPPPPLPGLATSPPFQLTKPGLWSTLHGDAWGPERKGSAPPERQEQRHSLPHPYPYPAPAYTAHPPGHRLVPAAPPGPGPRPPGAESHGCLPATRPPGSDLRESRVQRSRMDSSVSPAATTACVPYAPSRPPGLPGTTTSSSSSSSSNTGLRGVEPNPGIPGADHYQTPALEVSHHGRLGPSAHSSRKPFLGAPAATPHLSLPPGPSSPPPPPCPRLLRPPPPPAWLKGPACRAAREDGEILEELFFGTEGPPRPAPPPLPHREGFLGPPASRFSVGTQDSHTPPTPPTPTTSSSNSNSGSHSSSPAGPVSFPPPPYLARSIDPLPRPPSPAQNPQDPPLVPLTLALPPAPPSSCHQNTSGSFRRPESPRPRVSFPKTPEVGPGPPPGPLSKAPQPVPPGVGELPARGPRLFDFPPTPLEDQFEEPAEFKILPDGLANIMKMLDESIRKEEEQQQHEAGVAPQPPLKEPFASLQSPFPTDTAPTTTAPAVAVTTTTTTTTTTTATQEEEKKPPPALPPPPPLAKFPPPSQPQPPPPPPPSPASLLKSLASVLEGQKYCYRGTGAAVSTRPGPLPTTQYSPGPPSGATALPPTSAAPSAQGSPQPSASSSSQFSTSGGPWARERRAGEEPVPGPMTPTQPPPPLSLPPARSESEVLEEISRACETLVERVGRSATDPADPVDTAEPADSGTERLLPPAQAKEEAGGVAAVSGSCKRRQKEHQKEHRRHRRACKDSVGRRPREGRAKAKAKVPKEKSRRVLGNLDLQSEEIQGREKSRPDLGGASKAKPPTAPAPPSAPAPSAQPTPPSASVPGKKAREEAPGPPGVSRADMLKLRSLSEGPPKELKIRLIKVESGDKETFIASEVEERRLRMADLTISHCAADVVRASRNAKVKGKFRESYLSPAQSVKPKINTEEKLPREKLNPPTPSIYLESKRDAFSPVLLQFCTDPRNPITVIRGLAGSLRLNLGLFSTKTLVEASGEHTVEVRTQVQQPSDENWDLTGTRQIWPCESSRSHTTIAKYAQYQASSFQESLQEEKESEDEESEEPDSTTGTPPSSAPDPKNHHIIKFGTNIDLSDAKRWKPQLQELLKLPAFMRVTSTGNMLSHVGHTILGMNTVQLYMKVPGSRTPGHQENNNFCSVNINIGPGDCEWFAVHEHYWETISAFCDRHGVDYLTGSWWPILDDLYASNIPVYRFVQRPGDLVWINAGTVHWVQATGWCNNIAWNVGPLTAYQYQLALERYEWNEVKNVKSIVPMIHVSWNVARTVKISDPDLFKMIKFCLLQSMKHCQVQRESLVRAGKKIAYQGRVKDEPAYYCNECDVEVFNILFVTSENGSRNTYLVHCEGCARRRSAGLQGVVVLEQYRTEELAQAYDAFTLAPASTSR
Sequence of Prolyl hydroxylase EGLN3 (Q9H6Z9 whole entry): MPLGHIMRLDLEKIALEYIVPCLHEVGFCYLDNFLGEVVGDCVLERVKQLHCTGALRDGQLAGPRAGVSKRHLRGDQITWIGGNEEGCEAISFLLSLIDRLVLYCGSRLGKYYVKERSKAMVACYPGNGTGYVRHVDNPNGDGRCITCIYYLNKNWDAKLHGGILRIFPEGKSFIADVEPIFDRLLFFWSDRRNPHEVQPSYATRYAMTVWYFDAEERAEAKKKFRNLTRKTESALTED

As to `O=c1ncn(CCCc2ccccc2)c2cnccc12`, the IC50 in [1] is not below 100 µM.
Compound `O=c1[nH]c(Oc2cnn(-c3ccccc3)c2)nc2cnccc12` registered a pH-dependent lipophilicity (logD) in [2] of 1.9. Moreover, the IC50 in series [3] was 3.98 µM; in [1], 0.398 µM.
The matching figures for `O=c1[nH]c(Oc2cccnc2)nc2cnccc12`: -0.2, 12.6 µM and 0.501 µM.
Compound `O=c1[nH][nH]c2cnccc12` had an IC50 in series [1] of more than 100 µM.
On to `O=c1[nH]ccc2cnccc12`, for which the IC50 in series [1] was more than 100 µM.
With `O=c1[nH]c(Oc2ccccc2)nc2cnccc12`, the pH-dependent lipophilicity (logD) in series [2] turned out to be 1.2. Moreover, the IC50 in [3] is 12.6 µM; in series [1] it was 0.631 µM.
In the case of `O=c1[nH]c(-c2cncc(F)c2)nc2cnccc12`, the IC50 in series [1] was 2 µM.
On to `O=c1[nH]c(Oc2cn[nH]c2)nc2cnccc12`, for which the logD in series [2] is -0.6. Further, the IC50 is 7.94 µM in series [3] and 0.398 µM in series [1].
In series [1], `O=c1[nH]c(-c2ccccc2)nc2cnccc12` showed an IC50 of 20 µM.
For `O=c1[nH]c(-c2cccnc2)nc2cnccc12`, the IC50 in series [1] is 7.94 µM.
`O=c1[nH]c(Oc2cnn(C3CCCCCC3)c2)nc2cnccc12` had a logD in [2] of 2.9. The IC50 in series [3] was 2.51 µM; in [1] it was 0.501 µM.
Turning to `O=c1[nH]ncc2cnccc12`, the IC50 in series [1] is more than 100 µM.
Take `O=c1[nH]c(OCc2ccccc2)nc2cnccc12`: in [2], the pH-dependent lipophilicity (logD) stood at 2.8. For the same compound, the values for the IC50 in series [3] and in series [1] were more than 100 µM and 2 µM, respectively.
For the compound `O=c1[nH]c(Oc2ccc(Cl)cc2)nc2cnccc12`, the IC50 was 10 µM in [3] and 0.501 µM in series [1].
In turn, `O=c1[nH]c(Oc2cnn(Cc3cccnc3)c2)nc2cnccc12` displayed a pH-dependent lipophilicity (logD) in [2] of 0.3. In addition, the IC50 in series [3] is 12.6 µM; in [1], 0.631 µM.
In series [1], `O=c1ncn(Cc2ccccc2)c2cnccc12` had an IC50 of 25.1 µM.
Take `Cn1cc(Oc2nc3cnccc3c(=O)[nH]2)cn1`: the logD in series [2] was -0.3. For the same compound, the IC50 is 7.94 µM in [3] and 0.398 µM in [1].
On to `O=c1[nH]c(Oc2cnn(Cc3ccccc3)c2)nc2ncccc12`, for which the IC50 in [4] was more than 100 µM; in series [5] it was more than 100 µM; in [3], more than 100 µM; in [6] it was more than 100 µM; in series [1], more than 100 µM; in [7], 31.6 µM. The IC50 in series [8], in series [9] and in series [10] was more than 100 µM each time.
Take `O=c1[nH]c(OCC2CCCCC2)nc2cnccc12`: the logD in series [2] worked out at 4.5. In addition, the IC50 is more than 100 µM in series [3] and 3.16 µM in series [1].
In series [2], `Cc1c(Oc2nc3cnccc3c(=O)[nH]2)cnn1C` showed a logD of -0.2. In series [1], this compound showed an IC50 of 2 µM.
With `CC(C)c1ccc(Oc2nc3cnccc3c(=O)[nH]2)cn1`, the IC50 is 1.58 µM in [4]; 0.398 µM in series [5]; 50.1 µM in series [6]; 1 µM in series [1]; 0.126 µM in series [7]; 2 µM in [11]. This compound also gave an IC50 in [10] of 0.631 µM. The compound also gave a log distribution coefficient (logD) in [2] of 1.5.
Consider `COc1cccc(Cn2cc(Oc3nc4cnccc4c(=O)[nH]3)cn2)c1`, for which, in series [2], the log distribution coefficient (logD) stood at 2. In addition, the IC50 is 6.31 µM in series [3] and 0.631 µM in series [1].
With `Cc1nn(C)cc1Oc1nc2cnccc2c(=O)[nH]1`, the log distribution coefficient (logD) in [2] was 0. Besides, the IC50 in [3] was more than 100 µM; in [1] it was 2.51 µM.
In the case of `CC(C)n1cc(Oc2nc3cnccc3c(=O)[nH]2)cn1`, in series [2], the logD came out at 0.7. For the same compound, the IC50 was 5.01 µM in series [3] and 0.501 µM in series [1].
`O=c1[nH]c(Oc2cnn(C3CCCCC3)c2)nc2cnccc12`: the pH-dependent lipophilicity (logD) in series [2] was 2.2. Moreover, the IC50 was 3.98 µM in series [3] and 0.398 µM in series [1].
In series [2], `O=c1[nH]c(OC2CCCCC2)nc2cnccc12` displayed a pH-dependent lipophilicity (logD) of 3.7. For the same compound, the IC50 was 25.1 µM in series [3] and 3.16 µM in series [1].
`O=c1[nH]c(Oc2cccc(O)c2)nc2cnccc12` yielded a logD in series [2] of 0.3. In addition, the results for the IC50 in [3] and in series [1] were 10 µM and 0.2 µM, respectively.
In series [5], `Nc1cnccc1C(=O)O` gave an IC50 of 1.26 µM.

In general, logD refers to the decadic logarithm of the distribution of all forms, ionised or not, between an organic phase and buffer at a given pH.
